The subject of one data set is 3Y1 cell line. Put plainly: Induction of morphological changes in rat 3Y1 cells assessed as lost pseudopodia at 0.2 uM before washing. The format is functional, cell-based. A digest of the protocol: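 3Y1 B clone 1-6 fibroblasts, kept subconfluent in DMEM/10% fetal calf serum at 37 °C under 5% CO2, were seeded at 2 × 10⁴ cells/mL and incubated 24 h. Samples in MeOH were added. Morphology was checked by phase-contrast microscopy at 1, 5 and 24 h and on day 5. Some cultures were washed with fresh medium to test reversibility.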

The nature of data set [1]: Cytotoxicity against rat 3Y1 cells after 72 hrs by MTT assay. The format is cell-based. The method, boiled down:
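3Y1 rat embryonic fibroblasts (B clone 1-6) in DMEM with 10% fetal calf serum were seeded at 300 cells/well and incubated 24 h. Samples were added, then plates were held 72 h at 37 °C. MTT (5 mg/mL in Ca/Mg-free PBS) was added for 4 h, formazan was dissolved in DMSO, and absorbance was read at 540 nm to give GI50.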

The subject of data set [2] is P388. Put plainly: Cytotoxicity against mouse P388 cells by MTT assay. The format is functional. In general terms: Tetrazolium assays rely on reduction of a dye to a coloured formazan, in cell work by metabolically active cells.
Another data set concerns Candida albicans. Put plainly: Antimicrobial activity against Candida albicans at 100 ug/disk. The format is functional, organism-based.
The subject of another data set is Umbelopsis ramanniana. As to the kind of experiment: Antimicrobial activity against Mortierella ramanniana at 100 ug/disk. The format is functional, organism-based.
The test system of a further data set is Penicillium chrysogenum. As to the kind of experiment: Antimicrobial activity against Penicillium chrysogenum at 100 ug/disk. The format is functional, organism-based.
The subject of another data set is Bacillus subtilis. As to the kind of experiment: Antimicrobial activity against Bacillus subtilis at 100 ug/disk. The format is functional, organism-based.
Another data set has as its system Escherichia coli. As to the kind of experiment: Antimicrobial activity against Escherichia coli at 100 ug/disk. The format is functional, organism-based.
A further data set concerns Pseudomonas aeruginosa. As to the kind of experiment: Antimicrobial activity against Pseudomonas aeruginosa at 100 ug/disk. The format is functional, organism-based.
In a further data set the test system is Staphylococcus aureus. Put plainly: Antimicrobial activity against Staphylococcus aureus at 100 ug/disk. The format is functional, organism-based.
The nature of data set [3]: Induction of cell death in rat 3Y1 cells at 0.2 uM after 5 days without washing. The settings on record: 3y1, 120 h.
A short description of data set [4]: Induction of cell death in rat 3Y1 cells at 0.2 uM after 5 days after washing. To be noted: 3y1, 120 h. The format is cell-based.
Data set [5] in a line: Cytotoxicity against rat 3Y1 cells at 18 uM after 72 hrs by MTT assay. The format is cell-based. The settings on record: 3y1, 72 h.
For data set [6], the system named is P388. As to the kind of experiment: Cytotoxicity against mouse P388 cells at 18 uM by MTT assay. The format is functional, cell-based.

Usually GI50 stands for the concentration at which growth is held to half of that of the control. Higher therefore signals less potent growth inhibition.

SMILES strings stand for the structures. Calls of active or inactive are those of the source. The rule behind the calls is not given here.

With `CC(C)=CCC/C(C)=C/C=C/C(C)=C1\C(=O)C[C@H]2[C@@]3(C)CC[C@H](O)[C@](C)(CO)[C@@H]3CC[C@]12C`, the result with 3Y1 cell line was Active. The GI50 at 72 h in data set [1] was 60 nM. Growth in the data set with P388 [2] was halved (GI50) at 190 nM. For the same compound, the outcome in the data set with Candida albicans, with Umbelopsis ramanniana, in the data set with Penicillium chrysogenum, in the data set on Bacillus subtilis, with Escherichia coli and with Pseudomonas aeruginosa was inactive. In addition, the result in the data set with Staphylococcus aureus was inactive. Besides, the result in [3] was Active.
For the compound `CC(C)=CCC/C(C)=C/C=C/C(C)=C1\C(=O)C[C@H]2[C@@]3(C)CC[C@H](O)C(C)(C)[C@@H]3CC[C@]12C` [STELLIFERIN D], in the data set with 3Y1 cell line, the outcome was Active. Also, the GI50 at 72 h in data set [1] amounted to 18 nM. Further, in the data set on P388 [2], it took 24 nM to inhibit growth by half (GI50). Further, the result with Candida albicans, with Umbelopsis ramanniana, in the data set with Penicillium chrysogenum, with Bacillus subtilis, with Escherichia coli and with Pseudomonas aeruginosa was inactive. In addition, the outcome with Staphylococcus aureus was inactive. Further, the result in data set [3] was Active.
For the compound `CC(=O)O[C@@H]1CC[C@@]2(C)[C@@H](CC[C@]3(C)/C(=C(C)/C=C/C=C(\C)[C@@H](O)CC=C(C)C)C(=O)C[C@@H]23)[C@@]1(C)CO`, the result in the data set on 3Y1 cell line was Active. For the same compound, the result in data set [4] was Active. The GI50 at 72 h in data set [1] was 46 nM. This compound also came in with a GI50 with P388 [2] of 180 nM. Besides, the result in the data set on Candida albicans, with Umbelopsis ramanniana, in the data set on Penicillium chrysogenum, in the data set on Bacillus subtilis, in the data set on Escherichia coli and in the data set on Pseudomonas aeruginosa was inactive. For the same compound, in the data set with Staphylococcus aureus, the result was inactive.
Turning to `CC(=O)O[C@@H](CC=C(C)C)/C(C)=C/C=C/C(C)=C1\C(=O)C[C@H]2[C@@]3(C)CC[C@@H](OC(C)=O)[C@](C)(CO)[C@@H]3CC[C@]12C`, the result in the data set on 3Y1 cell line was Active. In data set [4], the result was Active. Growth in data set [1] was halved (GI50 at 72 h) at 52 nM. In addition, in the data set on P388 [2], it took 160 nM to inhibit growth by half (GI50). Also, the outcome in the data set on Candida albicans, in the data set with Umbelopsis ramanniana, in the data set on Penicillium chrysogenum, with Bacillus subtilis, in the data set with Escherichia coli and in the data set on Pseudomonas aeruginosa was inactive. In addition, the result with Staphylococcus aureus was inactive.
In data set [1], `CC(=O)O[C@H]1C[C@H]2[C@@]3(C)CC[C@H](OC(C)=O)C(C)(C)[C@@H]3CC[C@]2(C)/C1=C(C)/C=C/C=C(\C)[C@H](CC=C(C)C)OC(C)=O` gave a GI50 at 72 h of 1300 nM. The compound also came in with a GI50 in the data set on P388 [2] of 1600 nM.
With `CC(=O)O[C@@H]1CC[C@@]2(C)[C@@H](CC[C@]3(C)/C(=C(\C)C(=O)/C=C/C(C)=C/C=C/C(C)(C)O)C(=O)C[C@@H]23)[C@@]1(C)C(=O)[O-].[Na+]` [GLOBOSTELLATIC ACID A], the Activity result in [5] was “Non-toxic”; in the data set with P388 [6], “Not toxic”.
For the compound `CC(=O)O[C@H]1CC[C@@]2(C)[C@@H](CC[C@]3(C)/C(=C(C)/C=C/C=C(\C)[C@@H](O)CC=C(C)C)C(=O)C[C@@H]23)C1(C)C` [STELLIFERIN A], the result with 3Y1 cell line was Active. In addition, halving of growth in [1] (GI50 at 72 h) required 34 nM. Further, the GI50 in the data set on P388 [2] is 21 nM. In addition, the result in the data set with Candida albicans, in the data set with Umbelopsis ramanniana, in the data set with Penicillium chrysogenum, in the data set on Bacillus subtilis, in the data set with Escherichia coli and with Pseudomonas aeruginosa was inactive. The result with Staphylococcus aureus was inactive. Besides, in data set [3], the outcome was Active.
Regarding `COc1cccc2c1C(=O)c1c(O)c3c(c(O)c1C2=O)C[C@@](O)(C(=O)CO)C[C@@H]3O[C@H]1C[C@H](N)[C@H](O)[C@H](C)O1` [DOXORUBICIN], in [1], the GI50 at 72 h was found to be 3.8 nM. In addition, halving of growth with P388 [2] (GI50) required 12 nM.

The record behind these values is ChEMBL document CHEMBL1155674, “New isomalabaricane triterpenes from the marine sponge Stelletta globostellata that induce morphological changes in rat fibroblasts” (J Nat Prod, 2000).
